Published values from different studies.
Protocols differ between the studies behind these lines.
Target: Phosphatidylinositol 4,5-bisphosphate 3-kinase catalytic subunit gamma isoform (PIK3CG, Homo sapiens, UniProt P48736)

`O=C(c1ccc(Nc2ncc(Cl)c(-c3ccc(Cl)s3)n2)cc1)N1CCC(N2CCCC2)CC1` has a remaining binding of 90% (binding; competition with immobilised ligand; 1 µM).
`CN(C)c1nccc(-c2cnn3ncccc23)n1` gave a remaining binding of 76% (binding; 1 µM).
With `NS(=O)(=O)c1cc(NC(=O)Cc2ccccc2)ccc1Oc1cccc(Cl)c1` the remaining binding was 77% (cell-free assay; competition with immobilised ligand; 1 µM).
`CCN1CCN(Cc2ccc(C(=O)Nc3ccc(C)c(Oc4ccc5c(c4)CC(=O)N5)c3)cc2C(F)(F)F)CC1` gave a remaining binding of 93% (binding; competition with immobilised ligand; 1 µM).
`C[C@@H]1CCN(c2nccc(-c3cnn4ncccc34)n2)C1` gave a remaining binding of 58% (binding; 1 µM).
`C[C@@H](c1cccc(C#N)c1)n1cc(Cl)cc(C(N)=O)c1=N` has a remaining binding of 100% (cell-free assay; competition with immobilised ligand; 1 µM).
For `O=C(c1ccc(Nc2ncc(Cl)c(-c3cc4ccccc4s3)n2)cc1)N1CCC(N2CCCC2)CC1`, the remaining binding was 87% (binding; competition with immobilised ligand; 1 µM).
The remaining binding of `O=C(Nc1c[nH]nc1C(=O)NC1CCNCC1)c1cc(F)cc(F)c1` is reported as 100% (binding; competition with immobilised ligand; 1 µM).
With `Nc1ncc2c(n1)-c1c([nH]c3ccc(C#CC4CC4)cc13)CCCC2` the remaining binding was 77% (binding; competition with immobilised ligand; 1 µM).
`CN1CCN(c2cnc3c(C4CCN(C(=O)c5ccc(OC(F)(F)F)cc5N)CC4)ncnc3c2)CC1` gave a remaining binding of 95% (cell-free assay; competition with immobilised ligand; 1 µM).
`CN(c1nccc(-c2cnn3ncccc23)n1)C1CC1` gave a remaining binding of 100% (binding; 1 µM).
For `O=C(NCCCN1CCOCC1)c1ccc(Nc2ncc(Cl)c(-c3ccc(Cl)s3)n2)cc1`, the remaining binding was 100% (binding; competition with immobilised ligand; 1 µM).
`CC1CCCN1c1nccc(-c2cnn3ncccc23)n1` (centres unmarked) gave a remaining binding of 100% (binding; 1 µM).
With `Cn1cc(Cl)c2c(Oc3c(F)cc(Nc4cc(Cl)nc(N)n4)cc3F)ccnc21` the remaining binding was 82% (cell-free assay; competition with immobilised ligand; 0.1 µM).
`Cc1cnn2ncc(-c3ccnc(N(C)C)n3)c2c1` has a remaining binding of 47% (binding; 1 µM).
`O=C(Nc1cccnn1)N1CCC(=Cc2cccc(Oc3ccc(C(F)(F)F)cn3)c2)CC1` gave a remaining binding of 100% (cell-free assay; competition with immobilised ligand; 1 µM).
The remaining binding of `c1cnn2ncc(-c3ccnc(N4CCC45COC5)n3)c2c1` is reported as 74% (binding; 1 µM).
The remaining binding of `FC(F)(F)c1ccc2c(c1)nc(-c1cccnc1)n2C1CC1` is reported as 92% (cell-free assay; competition with immobilised ligand; 1 µM).
The remaining binding of `CC(C)(C)c1ccc(-c2nc(CBr)nn2-c2cccc(O)c2)cc1` is reported as 94% (cell-free assay; competition with immobilised ligand; 10 µM).
`CNC(=O)[C@@H]1CC[C@@H](n2c(-c3ccc4cnccc4c3)nc3ccc(C(=O)NCc4cccc(C(N)=O)c4)cc32)C1` gave a remaining binding of 100% (binding; competition with immobilised ligand; 1 µM).
`c1cncc(-c2cccc(Nc3nccc(NC4CCCCC4)n3)c2)c1` has a remaining binding of 69% (binding; competition with immobilised ligand; 10 µM).
With `N[C@H]1CCN(c2nccc(-c3cnn4ncccc34)n2)C1` the remaining binding was 100% (binding; 1 µM).
The remaining binding of `COCCOc1nc(-c2ccc(Cl)nc2)nc2c1CN(C(=O)c1ncn3ccccc13)CC2` is reported as 100% (cell-free assay; competition with immobilised ligand; 0.1 µM).
